Reference: ChEMBL document CHEMBL1138093, “C-(4,5,6-trimethoxyindan-1-yl)methanamine: a mescaline analogue designed using a homology model of the 5-HT2A receptor” (J Med Chem, 2006)
pEC50, pKi: −log10 of the molar value.

Key:
[1] = organism: Rattus norvegicus; assay: Hallucinogenic activity in rat; type: functional; conditions: for ED50: Rattus norvegicus
Procedure, shortened: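 Rats were trained to discriminate saline from LSD tartrate (186 nmol/kg ip). The read-out was presses on the drug lever. […] At least 59% gave partial substitution.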

[2] = biological target: 5-hydroxytryptamine receptor 2A (Rattus norvegicus) (UniProt P14842); assay: (§1) Activity at rat 5HT2A receptor assessed as 5-HT-stimulated IP3 accumulation; type: functional
Procedure, shortened: (§2)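 Rat 5-HT2A-expressing stable cell line, seeded and assayed at 70% confluence. Cells were labeled 18-20 h with [3H]myoinositol at 1.0 µCi/mL, then pretreated 15 min with 10 µM pargyline/10 mM LiCl. Drug exposure was 30 min at 37 °C under 5% CO2. The assay was stopped with 10 mM formic acid, and [3H]inositol phosphates were isolated on Dowex-1 columns.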

[3] = biological target: T1, 5-hydroxytryptamine receptor 2A (Rattus norvegicus, UniProt P14842); assay: Displacement of [125I]DOI from rat 5HT2A receptor
Procedure, shortened: (§3)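 Stably transfected cells expressing rat 5-HT2A or 5-HT2C were serum-starved 5 h and pelleted. Binding used 50 mM Tris, 0.5 mM EDTA, 10 mM MgCl2, pH 7.4, incubated 60 min at 25 °C. Bound was separated by filtration onto PEI-soaked GF/B filters, then scintillation counting. Values came from competition curves.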

[4] = biological target: T1, 5-hydroxytryptamine receptor 2A; assay: as §1; type: functional; procedure, shortened: as §2
[5] = biological target: T2, 5-hydroxytryptamine receptor 2C (Rattus norvegicus, UniProt P08909); assay: Displacement of [125I]DOI from rat 5HT2C receptor; procedure, shortened: as §3
T2 sequence (P08909 whole entry): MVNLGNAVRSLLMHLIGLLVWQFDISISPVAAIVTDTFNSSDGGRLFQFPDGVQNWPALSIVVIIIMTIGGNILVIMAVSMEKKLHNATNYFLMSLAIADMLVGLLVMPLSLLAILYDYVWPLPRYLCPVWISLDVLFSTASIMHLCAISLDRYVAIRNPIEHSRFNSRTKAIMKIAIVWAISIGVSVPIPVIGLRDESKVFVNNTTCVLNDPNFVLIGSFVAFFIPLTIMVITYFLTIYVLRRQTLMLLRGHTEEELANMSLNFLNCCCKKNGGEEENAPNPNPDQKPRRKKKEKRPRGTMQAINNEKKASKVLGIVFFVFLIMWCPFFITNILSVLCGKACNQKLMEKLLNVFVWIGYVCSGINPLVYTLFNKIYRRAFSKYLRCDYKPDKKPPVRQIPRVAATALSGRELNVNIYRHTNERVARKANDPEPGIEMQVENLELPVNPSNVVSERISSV

T1 sequence (P14842 whole entry): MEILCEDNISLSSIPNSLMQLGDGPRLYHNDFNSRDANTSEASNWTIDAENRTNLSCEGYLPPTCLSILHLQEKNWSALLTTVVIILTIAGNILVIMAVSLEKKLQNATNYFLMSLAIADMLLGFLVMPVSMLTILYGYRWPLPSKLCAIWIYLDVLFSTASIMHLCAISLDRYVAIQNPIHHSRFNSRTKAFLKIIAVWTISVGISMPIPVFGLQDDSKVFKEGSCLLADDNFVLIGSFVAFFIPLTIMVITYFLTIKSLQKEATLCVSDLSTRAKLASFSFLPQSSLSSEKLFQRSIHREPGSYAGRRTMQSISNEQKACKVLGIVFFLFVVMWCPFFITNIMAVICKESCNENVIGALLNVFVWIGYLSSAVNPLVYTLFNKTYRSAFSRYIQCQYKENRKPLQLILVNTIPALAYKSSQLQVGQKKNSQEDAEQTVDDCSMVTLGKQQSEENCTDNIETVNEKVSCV
5-hydroxytryptamine receptor 2A (Rattus norvegicus), sequence (P14842 whole entry): as above

SMILES | ED50 [1] | Activity [2] | pKi [3] | pEC50 [4] | ED5 [1] | pKi [5]
CCN(CC)C(=O)[C@@H]1C=C2c3cccc4[nH]cc(c34)C[C@H]2N(C)C1 [LYSERGIDE] | 0.037 µmol/kg | 20% | – | – | – | –
COc1cc2c(c(OC)c1OC)CC[C@H]2CN | – | 88% | 7.16 | 5.49 | – | –
COc1cc2c(c(OC)c1OC)CC[C@@H]2CN | – | 59% | 5.95 | < 4.30 | – | –
COc1cc2c(c(OC)c1OC)CCC2CN (racemic) | – | 83% | 6.89 | 5.21 | 6.6 µmol/kg | 7.22
COc1cc(CCN)cc(OC)c1OC [MESCALINE] | 34 µmol/kg | 86% | 6.44 | 4.95 | – | 6.42
